In ChEMBL document CHEMBL1158782, “Cytotoxic germacrane sesquiterpenes from the aerial parts of Santolina insularis” (J Nat Prod, 2005):

What was measured:
[1] = Cytotoxicity against mouse peritoneal macrophages cells after 24 hrs by MTT assay; format: cell-based; settings: Macrophage
How it was run: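 Mouse cells harvested 4 days after intraperitoneal 10% thioglycollate, about 70% macrophages. Plated at 1 × 10^5/well and left to adhere for 3 h in DMEM with 10% FBS, 2 mM L-glutamine, 25 mM HEPES, antibiotics and 5 mM sodium pyruvate at 37 °C. Treated 24 h with compounds at 0.1-10 µg/mL. MTT (5 mg/mL) for 3 h, DMSO solubilization, OD490 read.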

[2] = test system: Caco-2; assay: Cytotoxicity against human Caco-2 cells after 24 hrs by MTT assay; format: functional, cell-based; settings: Caco-2, 24 h
How it was run: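 Caco-2 cells kept in DMEM with 10% FBS, 25 mM HEPES, 100 U/mL penicillin and 100 µg/mL streptomycin at 37 °C under humidified 5% CO2. Seeded at 1 × 10^4/well for 48 h, then exposed to compounds (0.1-10 µg/mL) for 24 h. MTT (5 mg/mL) added for 3 h at 37 °C, formazan dissolved in DMSO, OD490 read. IC50 reported.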

Question: Which IC50 [1] does the source give for `C/C1=C\[C@H](O)C[C@]2(C)O[C@H]2[C@H](O)[C@H](C(C)C)CC1` here?
Answer: Its IC50 is ≥ 10 µg/mL.

Question: With `C=C1CC[C@@H](C(C)C)[C@@H](O)/C=C(\C)[C@H](O)CC1=O` as the compound, how does the IC50 [1] read?
Answer: Its IC50 is ≥ 10 µg/mL.

Question: What does the source list for `C/C1=C/C[C@@H](C(C)C)[C@@H](O)[C@@H]2O[C@@]2(C)C[C@@H](O)[C@@H]1O`?
Answer: IC50 [1]: ≥ 10 µg/mL; IC50 [2]: 1100 nM

Question: For `CC(C)[C@@H]1CC[C@]2(C)O[C@H]2[C@H](O)C[C@]2(C)O[C@H]2[C@@H]1O`, which IC50 [1] is on record?
Answer: The IC50 was ≥ 10 µg/mL.

Question: For `C=C1C[C@@H](O)/C=C(\C)CC[C@@H](C(C)C)[C@@H](O)C1`, which IC50 [1] is on record?
Answer: The IC50 was ≥ 10 µg/mL.

Question: For `C/C1=C\[C@H](O)C/C(C)=C/[C@H](O)[C@H](C(C)C)CC1`, which IC50 [1] is on record?
Answer: The IC50 was ≥ 10 µg/mL.

Question: For `C=C1C[C@@H](O)[C@H](O)[C@]2(C)CC[C@@H](C(C)C)[C@@H](O)[C@@H]1O2`, which IC50 [1] is on record?
Answer: The IC50 was ≥ 10 µg/mL.

Question: What about the IC50 [2] of the same compound?
Answer: Its IC50 is 3700 nM.

Question: For `C=C1C[C@@H](O)[C@H](O)/C(C)=C\C[C@@H](C(C)C)[C@@H](O)[C@@H]1O`, which IC50 [1] is on record?
Answer: The IC50 was ≥ 10 µg/mL.

Question: For `CC(=O)O[C@H]1/C=C(\C)CC[C@@H](C(C)C)[C@@H](O)[C@@H]2O[C@@]2(C)C1`, which IC50 [1] is on record?
Answer: The IC50 was ≥ 10 µg/mL.
